How the values were obtained:
[1] = tested on: Human immunodeficiency virus 1; assay: Ratio of EC50 for HIV-1 M2 harboring protease L10I, I13V, M46I, I50V, L63P, L76V mutant to EC50 for wild type HIV-1 3B; type: functional
[2] = tested on: Human immunodeficiency virus 1; assay: Antiviral activity against wild type HIV-1 3B infected in human MT4 cells assessed as inhibition of viral replication after 3 days by GFP reporter gene assay in presence of human serum; type: functional, organism-based; details: Human immunodeficiency virus 1, 3B, MT4, 72 h
[3] = tested on: Human immunodeficiency virus 1; assay: Antiviral activity against HIV-1 M2 harboring protease L10I, I13V, M46I, I50V, L63P, L76V mutant infected in human MT4 cells assessed as inhibition of viral replication after 3 days by GFP reporter gene assay; type: functional, organism-based; details: Human immunodeficiency virus 1, M2, MT4, 72 h
Procedure, shortened: (§1)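 Cell-based replication assay in MT4 cells carrying an LTR-GFP readout (HIV tat drives GFP). Serial compound concentrations were mixed with cells at 150 000 cells/mL and 200 CCID50 of virus, incubated 3 days at 37 °C, 5% CO2. Percent inhibition per concentration gave dose-response curves for EC50/pEC50. Run in quadruplicate. Mock-infected parallel cultures at the same concentrations gave CC50.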

[4] = tested on: Human immunodeficiency virus 1; assay: Ratio of EC50 for HIV-1 M1 harboring protease L10I, M46I, I64V, I84V, L90M, I93L mutant to EC50 for wild type HIV-1 3B; type: functional
[5] = tested on: Human immunodeficiency virus 1; assay: Antiviral activity against HIV-1 M3 harboring protease L10I, K20R, M36I, G48V, I62V, A71V, V82A, I93L mutant infected in human MT4 cells assessed as inhibition of viral replication after 3 days by GFP reporter gene assay; type: functional, organism-based; details: Human immunodeficiency virus 1, M3, MT4, 72 h; procedure, shortened: as §1
[6] = tested on: Human immunodeficiency virus 1; assay: Antiviral activity against wild type HIV-1 3B infected in human MT4 cells assessed as inhibition of viral replication after 3 days by GFP reporter gene assay; type: functional, organism-based; details: Human immunodeficiency virus 1, 3B, MT4, 72 h
Procedure, shortened: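 MT4 cells (150 000 cells/mL) were infected with wild-type HIV-1/LAI at 200 CCID50 across a compound concentration range. Plates were incubated 3 days at 37 °C and 5% CO2. Replication was read as GFP driven by HIV-tat binding LTR sequences. EC50 was taken from dose-response curves of percent inhibition, in quadruplicate. Mock-infected parallel cultures gave CC50 from reduced GFP.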

[7] = tested on: Human immunodeficiency virus 1; assay: Ratio of EC50 for HIV-1 M3 harboring protease L10I, K20R, M36I, G48V, I62V, A71V, V82A, I93L mutant to EC50 for wild type HIV-1 3B; type: functional
[8] = tested on: Human immunodeficiency virus 1; assay: Antiviral activity against HIV-1 M1 harboring protease L10I, M46I, I64V, I84V, L90M, I93L mutant infected in human MT4 cells assessed as inhibition of viral replication after 3 days by GFP reporter gene assay; type: functional, organism-based; details: Human immunodeficiency virus 1, M1, MT4, 72 h; procedure, shortened: as §1

SMILES	Ratio EC50 [1]	EC50 [2]	EC50 [3]	Ratio EC50 [4]	EC50 [5]	EC50 [6]	Ratio EC50 [7]	EC50 [8]
CNc1nc2ccc(S(=O)(=O)N(CC(C)C)C[C@@H](O)[C@H](Cc3ccccc3)NC(=O)O[C@H]3CO[C@H]4OC[C@H](F)[C@H]43)cc2o1	4.1	8.4 nM	2.8 nM	1.2	0.7 nM	0.7 nM	0.9	0.8 nM
CC(C)CN(C[C@@H](O)[C@H](Cc1ccccc1)NC(=O)O[C@H]1CO[C@H]2OC[C@H](NC(=O)OCc3ccccc3)[C@H]21)S(=O)(=O)c1ccc(N)cc1	16	35.2 nM	82.5 nM	1.1	1.8 nM	5 nM	0.4	5.7 nM
CC(C)CN(C[C@@H](O)[C@H](Cc1ccccc1)NC(=O)O[C@H]1CO[C@H]2OC[C@H](OC(=O)NCc3ccccc3)[C@H]21)S(=O)(=O)c1ccc(N)cc1	22	30.4 nM	124 nM	3.2	5.2 nM	5.8 nM	0.9	15.5 nM
CC(C)CN(C[C@@H](O)[C@H](Cc1ccccc1)NC(=O)O[C@H]1CO[C@H]2OC[C@H](OCC(=O)NCc3ccccc3)[C@H]21)S(=O)(=O)c1ccc(N)cc1	2.2	93.5 nM	35.2 nM	0.7	9.3 nM	16 nM	0.6	10.8 nM
CC(C)CN(C[C@@H](O)[C@H](Cc1ccccc1)NC(=O)O[C@H]1CO[C@H]2OC[C@H](Cl)[C@H]21)S(=O)(=O)c1ccc(N)cc1	85	4.6 nM	31.6 nM	7.5	1.5 nM	0.4 nM	4	2.8 nM
CNc1nc2ccc(S(=O)(=O)N(CC(C)C)C[C@@H](O)[C@H](Cc3ccccc3)NC(=O)O[C@H]3CO[C@H]4OC[C@H](NC(=O)OCc5ccccc5)[C@H]43)cc2o1	2	16.6 nM	7.5 nM	0.6	1 nM	3.8 nM	0.3	2.4 nM
CNc1nc2ccc(S(=O)(=O)N(CC(C)C)C[C@@H](O)[C@H](Cc3ccccc3)NC(=O)O[C@H]3CO[C@H]4OC[C@H](OC(=O)NCc5ccccc5)[C@H]43)cc2o1	2.4	26.7 nM	13.9 nM	1.2	4 nM	5.8 nM	0.7	7.2 nM
CNc1nc2ccc(S(=O)(=O)N(CC(C)C)C[C@@H](O)[C@H](Cc3ccccc3)NC(=O)O[C@H]3CO[C@H]4OC[C@H](OCC(=O)NCc5ccccc5)[C@H]43)cc2o1	0.6	102 nM	15.1 nM	0.5	6.4 nM	25 nM	0.3	13.4 nM
CNC(=O)CO[C@H]1CO[C@@H]2OC[C@H](OC(=O)N[C@@H](Cc3ccccc3)[C@H](O)CN(CC(C)C)S(=O)(=O)c3ccc4nc(NC)oc4c3)[C@@H]21	0.4	376 nM	204 nM	0.3	68.5 nM	460 nM	0.1	151 nM
CNc1nc2ccc(S(=O)(=O)N(CC(C)C)C[C@@H](O)[C@H](Cc3ccccc3)NC(=O)O[C@H]3CO[C@H]4OC[C@H](OCC(=O)N(C)C)[C@H]43)cc2o1	0.3	243 nM	83.8 nM	0.4	50.4 nM	249 nM	0.2	102 nM
C=C(F)CO[C@H]1CO[C@@H]2OC[C@H](OC(=O)N[C@@H](Cc3ccccc3)[C@H](O)CN(CC(C)C)S(=O)(=O)c3ccc4nc(NC)oc4c3)[C@@H]21	6.1	2.2 nM	2.3 nM	1.2	0.5 nM	0.4 nM	1.4	0.8 nM
CNc1nc2ccc(S(=O)(=O)N(CC(C)C)C[C@@H](O)[C@H](Cc3ccccc3)NC(=O)O[C@H]3CO[C@H]4OC[C@H](OCCC(F)(F)F)[C@H]43)cc2o1	5.9	8.2 nM	2.8 nM	1.9	0.8 nM	0.5 nM	1.6	0.9 nM
CNc1nc2ccc(S(=O)(=O)N(CC(C)C)C[C@@H](O)[C@H](Cc3ccccc3)NC(=O)O[C@H]3CO[C@H]4OC[C@H](Cl)[C@H]43)cc2o1	4.6	4.2 nM	2.1 nM	1.6	0.7 nM	0.5 nM	1.6	0.7 nM
COc1ccc(S(=O)(=O)N(CC(C)C)C[C@@H](O)[C@H](Cc2ccccc2)NC(=O)O[C@H]2CO[C@H]3OC[C@H](O)[C@H]32)cc1	1	12.4 nM	6.7 nM	1.1	1.6 nM	6.5 nM	0.2	6.9 nM
COc1ccc(S(=O)(=O)N(CC(C)C)C[C@@H](O)[C@H](Cc2ccccc2)NC(=O)O[C@H]2CO[C@H]3OC[C@H](OCC(=O)NCc4ccccc4)[C@H]32)cc1	7.5	4.6 nM	4.4 nM	5.6	1 nM	0.6 nM	1.7	3.3 nM
CNC(=O)CO[C@H]1CO[C@@H]2OC[C@H](OC(=O)N[C@@H](Cc3ccccc3)[C@H](O)CN(CC(C)C)S(=O)(=O)c3ccc(OC)cc3)[C@@H]21	2.3	16.1 nM	15.7 nM	2.1	8.3 nM	6.9 nM	1.2	14.3 nM
COc1ccc(S(=O)(=O)N(CC(C)C)C[C@@H](O)[C@H](Cc2ccccc2)NC(=O)O[C@H]2CO[C@H]3OC[C@H](OCC(=O)N(C)C)[C@H]32)cc1	3	7 nM	11.5 nM	1.8	2.9 nM	3.8 nM	0.8	7 nM
